# PG9 Ab binder = binders of HIV-1 gp120 antibody PG9, primary screen, biochemical, TR-FRET. TR-FRET gp120-PG9 antibody binding. AID 624416, 2012. HIV-1 gp120 / PG9 antibody interaction. 360,000 tested, 0.43% active. inhibition, % at 6.7 µM; in the data active = inhibition above about 8.5%
# GalR3 antag = GalR3 antagonists in HEK293 cells, primary screen, cell-based, fluorescence readout. Galanin receptor type 3 (Homo sapiens), O60755. HEK293 GalR3-CNG cAMP membrane potential fluorescence; galR3 body fused to GalR1 C-terminus. inhibition, % at 3 µM. 360,000 tested, 0.44% active;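 active = inhibition above the screen-wide average plus 3 SD, cut at about 13% in these data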;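 also: forskolin and galanin both at EC90 stimulate the cells; cAMP rise reported by CNG channel membrane potential dye signal; 0% = forskolin plus galanin with DMSO and 100% = forskolin alone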
# Target sequence (O60755 1-299 limits assumed): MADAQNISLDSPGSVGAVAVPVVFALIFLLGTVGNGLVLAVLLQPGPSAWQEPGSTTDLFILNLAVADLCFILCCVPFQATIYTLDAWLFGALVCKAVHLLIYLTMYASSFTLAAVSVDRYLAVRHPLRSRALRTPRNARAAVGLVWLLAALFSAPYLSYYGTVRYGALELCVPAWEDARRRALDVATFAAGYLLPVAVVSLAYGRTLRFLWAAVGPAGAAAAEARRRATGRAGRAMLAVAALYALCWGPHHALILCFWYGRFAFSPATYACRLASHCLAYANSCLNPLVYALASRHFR
# NR2E3 ag-1 = NR2E3 agonists in two-hybrid cells, primary screen, cell-based, luminescence, CHO-S, Gal4-NCOR/VP16-NR2E3; inhibition of corepressor binding, % at 3.98 µM; 360,000 tested, 0.35% active; luciferase; Photoreceptor-specific nuclear receptor (Homo sapiens), Q9Y5X4;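 active = inhibition above the mean of all tested compounds plus 3 SD, cut at about 70% in these data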;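 also: 0% = DMSO with NR2E3 transfected cells and 100% = cells lacking NR2E3 construct; higher means lower luciferase signal from less NR2E3 corepressor binding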
# Target sequence (Q9Y5X4 whole entry, looked up, the tested form may be a part): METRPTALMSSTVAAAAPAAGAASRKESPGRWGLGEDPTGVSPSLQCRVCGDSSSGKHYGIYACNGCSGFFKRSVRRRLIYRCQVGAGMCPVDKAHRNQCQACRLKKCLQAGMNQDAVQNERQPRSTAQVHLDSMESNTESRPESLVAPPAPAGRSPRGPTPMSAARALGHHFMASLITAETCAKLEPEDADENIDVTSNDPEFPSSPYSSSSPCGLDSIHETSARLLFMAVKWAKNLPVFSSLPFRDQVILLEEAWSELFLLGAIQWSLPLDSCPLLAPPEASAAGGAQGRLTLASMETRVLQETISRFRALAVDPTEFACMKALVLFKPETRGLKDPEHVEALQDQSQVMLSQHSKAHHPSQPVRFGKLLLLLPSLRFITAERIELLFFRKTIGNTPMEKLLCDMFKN
# NR2E3 ag-2 = inhibitors of NR2E3-RetCOR corepressor binding, primary screen, NR2E3 agonist project, biochemical, TR-FRET, GST-NR2E3, biotin-RetCOR; Photoreceptor-specific nuclear receptor (Homo sapiens), Q9Y5X4; 1536-well; inhibition of corepressor binding, % at 4.78 µM; 320,000 tested, 0.12% active; AID 2300, 2010;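 active = percent inhibition above the cutoff of mean plus 3 SD of all tested compounds, set per screening campaign, cut at about 20% in these data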;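 also: 0% = DMSO wells and 100% = biotin wells as full block of FRET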
#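 Test system – NR2E3–RetCOR corepressor complex · Quantity – NR2E3 fusion 1.35 nM · Buffer or medium – Tris pH 7.5 · Incubation – Compound–protein incubation for 5 h at 4 °C · Technique – TR-FRET, Eu(K)-anti-GST donor, streptavidin-D2 acceptor, ex 340, em 617/671 nm · Evaluation – percent inhibition of 671/617 nm emission ratio versus biotin and DMSO controls · Plate – 1536-well format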
# Rev-erbA mod = modulators of Rev-erb alpha DNA binding, primary screen, biochemical, FITC-DNA, fluorescence polarization, uHTS. Rev-erbα–FITC-DNA binding, 90 min. activity, % at 10 µM. 370,000 tested, 0.79% active. Nuclear receptor subfamily 1 group D member 1 (Homo sapiens), P20393;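 active = activity above about 14%, limit read from the data; passing the limit was not always enough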;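 also: 0% = DMSO wells with 35 nM protein and 100% = DMSO wells with 750 nM protein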
# NR2E3 ag conf = NR2E3 agonist confirmation in cells, cell-based, luminescence, CHO-S two-hybrid. shares compounds with NR2E3 ag-1. CHO-S mammalian two-hybrid NR2E3-NCOR, luciferase luminescence. inhibition, % at 3.98 µM. 2,300 tested, 51% active;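 active = average inhibition above a cutoff equal to the mean inhibition of all tested compounds plus one SD, cut at about 70% in these data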;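 also: 0% = DMSO in NR2E3 cells and 100% = DMSO in cells lacking NR2E3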
# GAL4-VP16 luc = GAL4-VP16 reporter modulators, confirmation, counter-screen for NR2E3 agonist project, cell-based, luminescence, CHO-S, high throughput; 2,300 tested, 29% active; inhibition, % at 3.98 µM; shares compounds with NR2E3 ag-1; CHO-S GAL4-VP16 luciferase reporter; AID 624379, 2012;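 active = mean inhibition above a cutoff equal to the average over all tested compounds plus one standard deviation, cut at about 70% in these data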;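 also: luciferase from a UAS reporter driven by GAL4-VP16 transactivation; 0% = DMSO with VP16-transfected cells and 100% = DMSO with cells lacking VP16; higher means less reporter light so more repression of VP16 activity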
# Starred values were filed as active, the others as inactive; · = not tested or not shown. Compounds with a hit are over-represented: about 1.8% of the library has one in this group of screens.
SMILES,PG9 Ab binder,GalR3 antag,NR2E3 ag-1,NR2E3 ag-2,Rev-erbA mod,NR2E3 ag conf,GAL4-VP16 luc
O=C(Nc1ccccc1)c1cc(C2CCCN(C(=O)CCc3ccccc3)C2)on1 (centres undefined),1.9,-3.0,-106.3,·,4.0,·,·
O=C(CSc1nc2ccsc2c(=O)n1NC(=O)c1ccccc1)NCc1ccco1,-1.2,-5.8,-60.6,1.3,-0.7,·,·
O=C(CSc1nc2ccc(Cl)cc2[nH]1)c1c[nH]c2ccccc12,-2.1,-7.7,-25.5,0.7,0.5,·,·
O=S1(=O)C=CCN1Cc1cn(Cc2cccc(C(F)(F)F)c2)nn1,·,·,·,·,-2.3,·,·
C#CCNC(=O)C[C@@H]1C(=O)N(CCc2ccc(Cl)cc2)/C2=C/CCCCC[C@@]21C(=O)OCC,·,·,·,·,4.3,·,·
COc1ccc(/C(C)=N/NC(=S)NCc2ccco2)cc1,-1.0,-5.5,47.5,-1.3,4.5,3.6,-9.8
CCN(C(=O)COC(=O)c1ccc(Sc2ncn[nH]2)c([N+](=O)[O-])c1)c1ccccc1C,·,·,·,·,-4.3,·,·
O=c1cc(C(F)(F)F)nc(SCc2cccc3ccccc23)[nH]1,-1.8,-1.1,100.2*,-0.8,-1.0,98.4*,83.8*
CC(C)C(=O)NNc1ccccc1,-0.7,1.1,-13.6,0.3,-2.3,·,·
CC[C@H]1OC(=O)[C@H](C)[C@@H](O[C@H]2C[C@@](C)(OC)[C@@H](O)[C@H](C)O2)[C@H](C)[C@@H](O[C@@H]2O[C@H](C)C[C@H](N(C)C)[C@H]2O)[C@](C)(O)C[C@@H](C)/C(=N\OCOCCOC)[C@H](C)[C@@H](O)[C@]1(C)O,·,·,·,·,-1.0,·,·
S=C(NCc1ccc(Cl)cc1)Nc1ccncc1,-0.3,5.7,99.9*,1.2,2.5,84.1*,81.0*
CCN1/C(=C/c2ccc3ccccc3[n+]2CC)C=Cc2ccccc21,-13.9,53.0*,88.5*,-9.3,-34.4,98.0*,87.6*
CN1C(=O)C[C@@](C#N)(C(=O)N2CCOCC2)[C@H]1c1ccccc1,·,·,·,·,-0.1,·,·
CC(C)[C@H]1/C(=C/C2CC2)N2C(=O)C[C@H](c3cccc(C(F)(F)F)c3)N=C2N1Cc1ccc2c(c1)OCO2,·,·,·,·,0.8,·,·
N#Cc1c(-c2ccccc2)cc(-c2ccccc2)nc1SCCC(=O)O,-0.7,-11.0,54.2,0.9,8.6,74.4*,8.0
COc1ccc(-c2ccc(C#N)c(SCC(=O)OCc3ccccc3)n2)cc1OC,1.9,-6.4,-12.3,-1.3,5.2,·,·
Cc1ccc(NC(=O)CN(C)C(=O)c2sc3cc(Cl)ccc3c2Cl)cc1,5.5,-3.5,-21.7,0.0,13.9,·,·
Cc1c(CN(C)C(=O)c2sc3cc(Cl)ccc3c2Cl)cnn1C,-2.8,-6.2,48.3,0.0,4.1,72.4*,65.7
O=C(CSc1ccccc1)NC1CCCCN(Cc2ccc(Cl)cc2)C1=O (centres undefined),·,·,·,·,-4.2,·,·
C(#CC1=CCCCC1)CNCC1CC1,·,·,·,·,1.5,·,·
COc1ccc(NC(=O)CNC(=O)Cc2cccc3ccccc23)cc1,-2.6,-5.8,-10.2,·,4.2,·,·
S=c1nc2ccccc2c2nc(-c3ccccc3Cl)[nH]n12,-1.2,-3.6,-12.3,5.0,1.5,·,·
Cc1ccc(-c2nnc(SCC(=O)NNC(=S)Nc3ccccc3)n2C2CCCCC2)cc1,·,·,·,·,-2.0,·,·
CCCCNc1cccc2c1S(=O)(=O)N[C@H](C)CO2,-0.9,-6.2,·,·,0.2,·,·
COc1ccc(C2Nc3cccc4cccc(c34)N2)cc1,-6.8,-1.6,-22.8,5.4,-10.2,·,·
SMILES,PG9 Ab binder,GalR3 antag,NR2E3 ag-1,NR2E3 ag-2,Rev-erbA mod,NR2E3 ag conf,GAL4-VP16 luc
COc1ccc(CCNC(=O)Cc2ccc(OCc3ccccc3)c(OC)c2[N+](=O)[O-])cc1OCc1ccccc1,-1.4,-3.7,101.4*,2.1,-4.1,88.0*,73.0*
CCOC(=O)N1CCN(c2ncnc3c2[nH]c2ccc(F)cc23)CC1,2.0,1.3,79.7*,0.7,-6.5,94.9*,73.1*
O=C(C1CCCN1S(=O)(=O)c1ccc(Br)s1)N1CCN(c2ccccc2)CC1 (centres undefined),·,·,·,·,5.8,·,·
CC(=O)Nc1sc(C)c(C)c1C(=O)OCC(=O)NC(C)c1ccccc1 (centres undefined),-0.8,-1.9,9.3,·,-3.1,·,·
CC(C)CN1C[C@@H]2CSCCS(=O)(=O)N2C1=O,·,·,·,·,-1.1,·,·
COCCN(C[C@@H]1[C@H](c2ccccc2)[C@H](CO)N1c1nc(C)c(C)s1)S(=O)(=O)c1ccccc1[N+](=O)[O-],·,·,·,·,6.8,·,·
COc1cc(C[C@@H]2C(=O)OC[C@H]2Cc2ccc(OC)c(OC)c2)ccc1O,-1.1,102.3*,86.8*,0.9,-3.2,95.2*,80.5*
CCSc1nsc(NC(=O)Nc2ccccc2F)n1,-1.8,-14.0,-175.2,-5.9,-7.0,·,·
COc1cc(CCC(=O)OCC(=O)NCc2ccccc2)cc(OC)c1OC,1.0,-4.3,11.9,-3.6,·,·,·
Cc1ccc(C2CCC3(CCC(=O)N3CCOC(=O)Nc3ccc(Br)cc3)CC2)cc1 (centres undefined),·,·,·,·,-1.2,·,·
O=[N+]([O-])c1ccc(Oc2ccc(S(=O)(=O)Nc3ccccc3)cc2)cc1,·,·,57.9,0.1,·,98.8*,78.7*
O=C(c1ccccc1)C1CCN(c2ncnc3sccc23)CC1,·,·,·,·,3.4,·,·
CC1=C(CC(=O)c2ccccc2)C(=O)c2ccccc2C1=O,-2.3,-5.8,55.1,-1.8,10.4,-91.3,-31.2
Clc1ccc(SCc2cc(N3CCOCC3)nc(-c3ccccn3)n2)cc1,-1.0,-4.6,94.5*,0.4,2.2,57.6,42.8
CC1CN(C(=O)c2cccc(S(=O)(=O)N3CCN(c4ccc(F)cc4)CC3)c2)CC(C)O1 (centres undefined),-0.4,-2.4,14.3,0.8,4.3,·,·
CCCCOCCCNC(=O)C[C@H]1C[C@@]2(C(=O)OC)C(=C[C@H](C(C)(C)C)O[C@@H]2C)N(Cc2cccc3ccccc23)C1=O,·,·,·,·,5.4,·,·
COc1ccc(CCNC(=O)c2cc(-c3ccccn3)nc3c(Cl)cccc23)cc1OC,-1.3,2.3,4.5,0.8,12.7,·,·
